Compound activity (PubChem)
AI-2 QS modul: Vibrio harveyi AI-2 quorum sensing modulation. Vibrio harveyi JMH597 AI-2 luminescence/OD600 ratio, 9 h; stronger effect = lower value; strain lacks LuxN and CqsS sensors; 0 = neutral-control median. activity change, % at 7.5 µM. 0.4% of 300,000 active. AID 2094; in the data active = activity change below about -75%, passing the limit was not always enough;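 also: luminescence divided by OD600 gain over 9 h not by final OD600 alone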
Tb MetRS inh: blocks T. brucei methionyl-tRNA synthetase activity | purified T. brucei MetRS, ATP depletion, Kinase-Glo luminescence | inhibition, % at 11.9 µM | 0.4% of 360,000 active | AID 624268;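 active = inhibition above a per-plate cutoff of the control wells' mean inhibition plus 3 SD, cut at about 5.5% in these data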;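 also: 0% = DMSO wells median and 100% = median of wells with control inhibitor compound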
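Test system – parasite MetRS enzyme · Reagent – substrates ATP, L-methionine and bulk Escherichia coli tRNA · Doses – 11.9 µM compound single dose, 0.9% DMSO · Times – 15 min enzyme-compound preincubation, 2 h reaction, 10 min detection, 25 °C · Signal – Kinase-Glo luminescence, ATP depletion format · Controls – DMSO-only wells as low control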
HTR2A ag: activates the mouse 5-HT2A serotonin receptor; P35363; 0.66% of 360,000 active; CHO-K1 mHTR2A beta-arrestin complementation, luminescence; percent of 30 µM serotonin response; AID 624169; activation, % at 7.6 µM;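 active = activation above a run cutoff, the mean activation of all tested compounds plus 3 SD, cut at about 14% in these data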;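 also: 0% = plate median of compound wells and 100% = 30 µM serotonin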
Target sequence (P35363 whole entry, looked up): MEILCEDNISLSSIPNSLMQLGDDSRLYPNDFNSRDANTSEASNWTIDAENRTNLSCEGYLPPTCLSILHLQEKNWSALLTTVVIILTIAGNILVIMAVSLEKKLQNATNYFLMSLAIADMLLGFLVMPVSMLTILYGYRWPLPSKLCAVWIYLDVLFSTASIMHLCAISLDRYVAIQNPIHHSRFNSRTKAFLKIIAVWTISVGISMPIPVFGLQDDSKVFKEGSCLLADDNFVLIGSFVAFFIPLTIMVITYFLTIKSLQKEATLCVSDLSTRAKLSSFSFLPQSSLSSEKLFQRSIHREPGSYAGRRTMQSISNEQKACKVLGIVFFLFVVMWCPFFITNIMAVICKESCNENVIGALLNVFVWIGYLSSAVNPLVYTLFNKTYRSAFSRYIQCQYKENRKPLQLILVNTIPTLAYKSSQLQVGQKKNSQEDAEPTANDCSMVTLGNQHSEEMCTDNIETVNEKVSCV
AHR activator: human AHR activation | P35869 | AHR-responsive luciferase reporter cells, luminescence | activation, % at 5 µM | 2.5% of 320,000 active | AID 2796; in the data active = activation above about 47%;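 also: 0% = vehicle wells and 100% = reference agonist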
bovine MsrA act: activates bovine MsrA enzyme. purified bovine MsrA, absorbance read-out. activation, % at 10.6 µM. 0.3% of 360,000 active. AID 602163; in the data active = activation above about 7.5%;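 also: 0% = vehicle and 100% = reference activator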
MsrA inhibitor: inhibitors of bovine MsrA; purified bovine MsrA, absorbance read-out; inhibition, % at 15.5 µM; 0.75% of 360,000 active; AID 651718; in the data active = inhibition above about 4.5%;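 also: 0% = vehicle wells with enzyme and 100% = reference inhibitor wells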
An asterisk follows results filed as active; · = no result given. Most compounds without a hit are left out; they make up all but 4.4% or so of the library.

SMILES | AI-2 QS modul | Tb MetRS inh | HTR2A ag | AHR activator | bovine MsrA act | MsrA inhibitor
O=C(COc1ccc2c(c1)OCO2)Nc1nccs1 | 9 | -1 | -8 | 59* | -1 | 0
Cc1ccc(S(=O)(=O)CCC(=O)NC2CCCC2)cc1 | 16 | 0 | 1 | -8 | -3 | 0
Cc1ccc(SC/C(O)=C(\C#N)c2nc3ccccc3s2)cc1 | 10 | -1 | 5 | 7 | -2 | 1
Cc1cccc(C2(c3cccc(C)c3)CC2C(=O)Nc2ccc([N+](=O)[O-])cc2O)c1 (centres undefined) | 25 | 0 | -5 | 77* | -1 | 1
O=C(O)CNc1nc(-c2ccccc2)nc2c1oc1ccccc12 | 25 | 0 | 1 | 21 | -3 | 0
COc1cccc(/C=N/Nc2snc(SC)c2C#N)c1 | · | -1 | -6 | 49* | -10 | 2
Nc1ccccc1-c1nnc(-c2ccccc2N)n1N | 22 | -1 | 7 | 48* | -2 | 2
CCOC(=O)c1sc(Nc2nc3c(F)cccc3s2)cc1C | 12 | 0 | -1 | 52* | -2 | 2
Cc1cc(OCC(=O)N(C)C2CCCCC2)cc(C)c1Cl | 11 | 0 | -3 | 7 | -2 | 0
N#C/C(=C(/O)c1ccc(F)cc1)c1nc2ccccc2s1 | 31 | 0 | 3 | 23 | 0 | 2
O=[N+]([O-])c1cccc(-c2ccc(/C=N/n3c(-c4ccccc4)n[nH]c3=S)o2)c1 | 10 | 0 | 3 | 10 | -1 | 1
O=c1[nH]c2cc3c(cc2cc1CN(Cc1nnnn1CC1CCCO1)C1CCCCC1)OCO3 (centres undefined) | 8 | 0 | -1 | 56* | -4 | 3
CCN(CC)C(=O)c1cc2c(=O)n3cccc(C)c3nc2s1 | 28 | 0 | 7 | 47* | -4 | 4
O=C(O)c1cccc(-n2sc3ccccc3c2=O)c1 | · | 0 | -2 | 3 | 17* | 2
N#C/C(=C\c1cccc([N+](=O)[O-])c1)C(=O)NCc1cccnc1 | 16 | 0 | -1 | -3 | -4 | 1
O=C(COc1ccc(Cl)cc1)NCCCNC(=O)c1ccncc1 | 19 | 0 | 7 | 4 | -1 | -1
Cc1c(C(=O)Nc2nccs2)oc2ccccc12 | · | 0 | -1 | · | -3 | 2
CCCCN([C@H](CO)C(C)C)S(=O)(=O)c1ccccc1Br | · | -1 | -3 | · | 4 | 0
Clc1ccccc1CSc1cc2c(nn1)-c1ccccc1CC2 | 10 | -1 | -4 | 72* | -2 | 1
COC(=O)c1ccccc1NC(=O)Nc1ccc2c(c1)OCO2 | 15 | 0 | 3 | 5 | 0 | 1
Cc1ccc(C(=O)c2coc3cc([N+](=O)[O-])c(O)c([N+](=O)[O-])c23)cc1 | -90* | -1 | -3 | 10 | -11 | 1
Cc1c(C(=O)NCc2ccco2)oc2c(Cl)cccc12 | · | 0 | -6 | 40 | -5 | -1
COc1ccccc1CNC(=O)c1cnc2sccn2c1=O | 27 | 0 | 3 | 53* | -1 | 3
COc1cccc(/C=N/NC(=S)Nc2cccnc2)c1 | 21 | 0 | -3 | 58* | -2 | 3
COc1cc(-c2nc3ccccn3c2/N=C/c2ccccc2)ccc1O | 2 | -1 | 1 | 3 | -3 | 4
SMILES | AI-2 QS modul | Tb MetRS inh | HTR2A ag | AHR activator | bovine MsrA act | MsrA inhibitor
COCCn1c(SCC(=O)Nc2ccc(NC(C)=O)cc2)nc2c([nH]c3ccccc32)c1=O | -7 | 0 | 0 | 74* | -3 | 1
C/C(=N\Nc1nc2ccccc2[nH]1)c1ccc(C)o1 | 7 | 2 | -7 | 77* | -3 | 1
O=C(CSc1nnc2ccc(-c3cccnc3)nn12)Nc1ccc(F)cc1 | 1 | 0 | -3 | 61* | 1 | 0
Cc1ccccc1NS(=O)(=O)c1ccc(C(=O)N2CCCC(C(F)(F)F)C2)cc1 (centres undefined) | -2 | -1 | 1 | 0 | -9 | 0
CCn1c(C)cc2c(c1=O)C(c1ccccc1)C(C(=O)OC)=C(N)O2 (centres undefined) | 8 | 0 | -2 | 22 | -5 | 0
CCN(CC(=O)c1c(N)n(C)c(=O)n(C)c1=O)c1cccc2ccccc12 | 6 | 0 | 1 | 50* | -2 | 1
CC(=O)c1oc2ccccc2c1N | -3 | 0 | 1 | 7 | -9 | 2
N#CCc1nn(-c2ccc(Cl)cc2)c(N)c1C#N | 14 | 1 | 0 | 64* | -3 | 1
C/C(=N\Nc1ccc([N+](=O)[O-])cc1)c1ccc(O)cc1 | -49 | 0 | -8 | -4 | -6 | 2
Cc1[nH]c2ccccc2c1/C=N/NC(=O)c1cc(-c2ccncc2)nc2ccccc12 | -4 | 0 | -8 | 57* | -4 | 2
C#CCN(Cc1cccc(F)c1)C(=O)c1nnc2c3ccccc3n(S(=O)(=O)c3ccc(C)cc3)c2n1 | · | · | · | · | · | 0
COc1ccccc1NC(=O)c1c[nH]c2ccccc12 | 6 | 0 | 5 | 61* | 0 | 0
Cc1c(C(=O)NCc2ccc(F)cc2)sc(=O)n1Cc1ccccc1F | · | 0 | -9 | · | 5 | -1
COc1ccc(/C=N/NC(=O)c2cccnc2)cc1CSc1nc2ccccc2s1 | 30 | -1 | -2 | 54* | -11 | 2
C[C@@H](NCCCn1ccc(NC(=O)OCc2ccccc2)nc1=O)c1cccc2ccccc12 | · | 0 | -7 | · | 0 | -1
Cn1c(C(=O)c2ccccc2[N+](=O)[O-])nc2ccccc21 | 21 | 0 | 0 | 48* | -10 | 2
O=C(c1ccc(Cl)cc1Cl)C1(n2cncn2)Oc2ccccc2C1O (centres undefined) | 29 | 0 | -1 | 66* | -4 | 0
COc1ccccc1/C=C/C(=O)OCC(=O)c1c[nH]c2ccccc12 | · | 0 | 6 | 17 | 0 | 0
CC(=O)c1cccc2c(O)c(C3=Nc4ccccc4C3=O)[nH]c12 | 6 | 0 | 0 | 61* | 0 | 1
COC(=O)[C@]12C[C@H](CC(=O)N3CCC(c4ccccc4)CC3)C(=O)N(CCC3=CCCCC3)C1=C[C@H](C(C)(C)C)O[C@@H]2C | · | · | · | · | · | 0
COC(=O)[C@@]12CCCCN1[C@H](c1ccc(-c3ccc4c(c3)OCO4)c(OC)c1)[C@@H]1C(=O)N(C)C(=O)[C@@H]12 | · | 0 | 0 | 5 | -3 | 0
CCN(CC)c1ccc(/C=N/NC(=S)NCc2ccc(OC)cc2)cc1 | 10 | 0 | 2 | 49* | -5 | 2
Oc1ccccc1-n1nc2ccc3nonc3c2n1 | 7 | 0 | -1 | 76* | -5 | 0
C/C(=N/N=C1/NC(=O)CC(C(=O)O)S1)c1ccccc1 (centres undefined) | 14 | -1 | 4 | 0 | 3 | 1
CC1CCN(S(=O)(=O)c2ccc(NC(=O)CN3C(=O)NC(C)(c4ccccc4)C3=O)cc2)CC1 (centres undefined) | -79* | 0 | 7 | -2 | -2 | 0
C#CCOCCOCCOCCNc1nc(N2CCN(C(=O)CCCCCCCCCCNC(=O)[C@H]([C@@H](C)CC)n3cc(CCCCCN)nn3)CC2)nc(N2CCN(C(=O)CCCCCCCCCCNC(=O)[C@H]([C@@H](C)CC)n3cc(CCCCN=C(N)N)nn3)CC2)n1 | · | 0 | 16* | -2 | -6 | ·
